Source: ChEMBL document CHEMBL1145239 (Bioorg Med Chem Lett, 2005)

What follows are compounds tested against Dipeptidyl peptidase 4 (Rattus norvegicus, UniProt P14740) (assay: Inhibitory concentration against rat dipeptidylpeptidase IV).
How it was run: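 DPP-IV activity in rat plasma (10-fold diluted) by fluorescence with Gly-Pro-MCA substrate (100 µmol/L solution added); buffer PBS with 0.003% Brij-35. Inhibitor at various concentrations, room temperature, 60 min. Inhibition relative to solvent control; IC50 by logistic analysis.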

Chain of Dipeptidyl peptidase 4 (P14740 whole entry): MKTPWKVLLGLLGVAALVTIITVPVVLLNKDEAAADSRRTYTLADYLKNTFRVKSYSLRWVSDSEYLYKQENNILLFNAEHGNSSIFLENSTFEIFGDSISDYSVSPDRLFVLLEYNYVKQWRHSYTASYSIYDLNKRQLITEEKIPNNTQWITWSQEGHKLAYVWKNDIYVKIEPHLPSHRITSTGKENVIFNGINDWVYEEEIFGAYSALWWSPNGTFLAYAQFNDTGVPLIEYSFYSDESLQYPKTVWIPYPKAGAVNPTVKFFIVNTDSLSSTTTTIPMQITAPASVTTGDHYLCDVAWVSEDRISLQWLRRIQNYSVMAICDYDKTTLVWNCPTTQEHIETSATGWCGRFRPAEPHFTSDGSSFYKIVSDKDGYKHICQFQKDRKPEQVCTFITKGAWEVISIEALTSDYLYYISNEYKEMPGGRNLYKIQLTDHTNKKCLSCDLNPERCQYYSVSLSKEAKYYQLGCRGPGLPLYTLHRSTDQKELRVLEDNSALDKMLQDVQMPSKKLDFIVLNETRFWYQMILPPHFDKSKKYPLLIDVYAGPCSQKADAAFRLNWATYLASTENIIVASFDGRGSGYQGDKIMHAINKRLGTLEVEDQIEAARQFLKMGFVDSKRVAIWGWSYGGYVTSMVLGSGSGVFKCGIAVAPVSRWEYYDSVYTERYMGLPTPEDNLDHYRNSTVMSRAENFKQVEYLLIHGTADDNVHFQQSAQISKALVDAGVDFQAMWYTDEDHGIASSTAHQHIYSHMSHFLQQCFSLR

In order of rising IC50:
1. N#Cc1ccc(N[C@@H]2CN[C@H](C(=O)N3CCC[C@H]3C#N)C2)cc1C#N  0.17 nM
2. COc1ccc(N[C@@H]2CN[C@H](C(=O)N3CCC[C@H]3C#N)C2)cc1OC  0.24 nM
3. N#Cc1ccc(N[C@@H]2CN[C@H](C(=O)N3CCC[C@H]3C#N)C2)cc1  0.26 nM
4. COc1ccc(N[C@@H]2CN[C@H](C(=O)N3CCC[C@H]3C#N)C2)cc1  0.28 nM
5. N#C[C@@H]1CCCN1C(=O)[C@@H]1C[C@H](NC(=O)Nc2ccccc2)CN1  1.1 nM
6. N#C[C@@H]1CCCN1C(=O)[C@@H]1C[C@H](NCCc2ccccc2)CN1  1.5 nM
7. N#C[C@@H]1CCCN1C(=O)[C@@H]1C[C@H](NCc2ccccc2)CN1  3 nM
8. N#C[C@@H]1CCCN1C(=O)[C@@H]1C[C@H](NC2CCCCC2)CN1  3.6 nM
9. N#C[C@@H]1CCCN1C(=O)[C@@H]1C[C@H](NC(=O)c2ccccc2)CN1  3.8 nM
10. N#C[C@@H]1CCCN1C(=O)[C@@H]1C[C@H](NS(=O)(=O)c2ccccc2)CN1  3.9 nM
11. N#C[C@@H]1CCCN1C(=O)[C@@H]1C[C@H](N)CN1  9.1 nM
